PMI act = phosphomannose isomerase (human) activation; AID 1214; 190,000 tested, 0.005% active; P34949; activation factor at 20 µM; purified human PMI, coupled resazurin fluorescence, 20 min; stronger effect = higher value; 1 = vehicle control, 0 substrate-free wells;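 active = activation factor of 2 or more at 20 µM, relative to plate controls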
Target sequence (P34949 whole entry, looked up): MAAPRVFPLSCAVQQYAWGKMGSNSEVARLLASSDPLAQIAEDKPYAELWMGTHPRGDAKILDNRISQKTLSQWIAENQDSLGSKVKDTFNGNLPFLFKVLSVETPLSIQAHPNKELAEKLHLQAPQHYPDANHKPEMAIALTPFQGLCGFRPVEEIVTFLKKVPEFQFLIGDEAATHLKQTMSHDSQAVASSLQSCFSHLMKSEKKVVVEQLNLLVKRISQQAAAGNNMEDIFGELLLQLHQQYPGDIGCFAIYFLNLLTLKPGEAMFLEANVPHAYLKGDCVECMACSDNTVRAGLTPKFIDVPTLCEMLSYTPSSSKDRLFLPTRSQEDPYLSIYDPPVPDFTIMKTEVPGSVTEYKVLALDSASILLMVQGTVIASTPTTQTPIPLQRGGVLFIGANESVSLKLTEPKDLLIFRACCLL
ABCG2 inh = inhibitors of human ABCG2 transporter, ABCB1 counter-screen; inhibition, % at 6.6 µM; 190,000 tested, 0.1% active; Q9UNQ0; IgMXP3 cells, JC-1 efflux, flow cytometry;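 active = inhibition above 80%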;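 note: 0% = DMSO and 100% = nicardipine control wells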
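Read-out basis: Efflux inhibition in percent versus controls | Test system: ABCG2 IgMXP3 and barcoded ABCB1 CCRF-Adr cell mix | Quantity: 3 million cells/mL in well | Schedule: 10 min at 25 °C | Control set: Nicardipine as high control, DMSO as low control | Reagent: JC-1 as fluorescent efflux pump substrate | Signal: Flow cytometry of retained JC-1 fluorescence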
KCC2 mod = modulates chloride dependent transport by human KCC2; B-score of Tl+ flux slope (higher = more flux/activation; lower = inhibition) at 10 µM; 190,000 tested, 2.2% active; Q9H2X9; KCC2 cells, thallium flux FluoZin-2 fluorescence;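 active = thallium flux slope and its plate-corrected score both differing from the plate sample mean at a set confidence after two filtering rounds, in either direction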;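 note: slope of fluorescence scaled to starting intensity during 10 to 20 s after thallium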
ABCB1 block = inhibitors of human ABCB1 transporter, ABCG2 counter-screen; P08183; CCRF-Adr cells, JC-1 efflux, flow cytometry; inhibition, % at 6.6 µM; 190,000 tested, 0.067% active; AID 1326; in the data active = inhibition above about 40%;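 note: 0% = vehicle and 100% = reference inhibitor; higher value means more JC-1 retained so stronger ABCB1 efflux block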
ROMK mod = modulates human ROMK potassium channel activity. P48048. Tet-inducible ROMK, thallium flux fluorescence; actives lie on both sides. B-score at 10 µM. 130,000 tested, 2% active;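 active = signal ratio slope over the read window, or its plate-corrected B-score, at least 3 SD from the plate mean, either direction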;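 note: B-score of the F/F0 ratio slope over 7 to 12 s after thallium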
PMI act hi M6P = activators of human phosphomannose isomerase at near-saturating mannose 6-phosphate; P34949; coupled PMI enzyme assay, resazurin fluorescence, 20 min; stronger effect = higher value; 1 = untreated enzyme, 0 = substrate-free blank; activation factor at 20 µM; 190,000 tested, 0.34% active;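 active = activation factor of 2 or more at 20 µM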
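Technique: Diaphorase-driven resazurin-to-resorufin fluorescence, excitation 544, emission 590 nm | Assay system: Human PMI in coupled enzyme assay | Times: Enzyme reaction with compound 20 min at room temperature | Medium: HEPES-buffered pH 7.4 with magnesium and detergent | Reagent: Mannose-6-phosphate 1.0 mM (near-saturating) plus 0.22 mM NADP+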
ROMK hit retest = retested hit modulating human ROMK potassium channel; AID 1917; normalized thallium flux (F/F0 slope) at 10 µM; shares compounds with ROMK mod; ROMK thallium flux, fluorescence ratio; stronger effect = lower value; 3,000 tested, 54% active;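 active = Flux at 10 µM at least 3 SD below or above vehicle control mean in one or both replicates; inconclusive = no clear call, values can overlap the other calls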
Starred values were filed as active, the others as inactive; u = inconclusive; x = not tested or not shown. Sampled rows, rich in hits. Any-hit rate of the full collection: about 3.3%.

SMILES | PMI act | ABCG2 inh | KCC2 mod | ABCB1 block | ROMK mod | PMI act hi M6P | ROMK hit retest
CCCCn1c(=N)n(CCOc2ccc(C)cc2)c2ccccc21 | 1.1 | 1.9 | 0.222 | x | -3.5* | 1.1 | 0.0505*
Cc1ccc2sc(-c3ccc(NC(=O)CCN4C(=O)c5ccccc5C4=O)cc3)nc2c1 | 1 | -1.9 | 0.0978 | -0.3 | x | 1.1 | x
CSc1nnc(SCC#N)s1 | x | x | 1.36 | x | 0.584 | x | x
Cc1cc(N2CCN(C(c3ccccc3)c3ccccc3)CC2)n2ncnc2n1 | 0.8 | 17.1 | x | 1.5 | 1.54* | 0.9 | u
CC(=O)c1sc(NC(=O)c2cc(=O)c3ccccc3o2)nc1C | 1.2 | 0.5 | 0.392 | -0.6 | 2.92* | 1.1 | 0.077
CC1=C(C(=O)Nc2ccccc2)C2(CCCCC2)C(C(N)=O)C(=S)N1 (configuration not stated) | 1.4 | 3.1 | 0.319 | 0.8 | x | 1.6 | x
COc1ccc(-c2cc(CNC(=O)CCl)on2)cc1 | 1 | 0.5 | x | 0.3 | x | 1 | x
CC1(C)CC(Cc2nc(=S)[nH][nH]2)C(=O)O1 (configuration not stated) | 0.8 | 5.3 | 0.495 | 0.8 | 0.0321 | 1.2 | x
CN1CCN(c2ccccc2NC(=O)c2ccc(-c3cccc([N+](=O)[O-])c3)o2)CC1 | 0.8 | 17.5 | -1.01 | 16.1 | -2.39* | 0.9 | 0.059*
CC(C)N(CCO)C(=O)CCc1nnc(Cc2cccc(C(F)(F)F)c2)o1 | 1 | 3.5 | 0.448 | 1.1 | 0.709 | 1 | x
CN(Cc1ccccc1NS(=O)(=O)c1ccc2ccccc2c1)C1CCCCC1 | 1.1 | 3.6 | -1.03 | 1.5 | -2.93* | 1 | u
O=C(CCCN1C(=O)c2ccccc2C1=O)NC1CCCCCC1 | 1 | 2.4 | 0.166 | 0.3 | 1.2* | 1 | 0.0811
CC1(C)C2CCC(C2)C1C/C=N/NC(N)=S (configuration not stated) | x | x | 3.66 | x | x | x | x
COc1ccc(Cn2c(-c3ccc(OC)cc3)nc3ccccc32)cc1 | 0.9 | 3.7 | -0.0247 | 1.2 | -2.51* | 0.9 | u
CC1CCC2(CC1)NC(CO)(CO)CO2 (configuration not stated) | 1 | 0.6 | -1.25 | 0.5 | x | 1 | x
CCOC(=O)CSc1nnc(CNc2ccc(Cl)cc2)n1Cc1ccccc1 | 1.1 | 0.0 | -3.24 | -0.2 | -3.84* | 1.1 | 0.063*
O=C(COC(=O)CNS(=O)(=O)c1cccc(Br)c1)Nc1ccccc1Sc1ccccc1 | 0.8 | -3.2 | 1.04 | -0.1 | 0.224 | 0.9 | x
O=C(NCC1CCCO1)C(c1ccc(F)cc1)N(CC1CCCO1)C(=O)c1ccc(-c2ccccc2)[nH]1 (configuration not stated) | 1 | 2.6 | -2.69 | 2.0 | -3.16* | 1.1 | 0.0595*
O=C(NCCN1C(=O)CSC1=O)C1CC(=O)N(c2ccccc2)C1 (configuration not stated) | 0.9 | 0.8 | 0.64 | 0.3 | 0.912* | 0.9 | 0.0806
O=C(COc1ncnc2ccccc12)c1ccc(Cl)cc1 | 1 | 3.4 | 0.118 | 0.3 | 1.08 | 1 | x
CCCCCCCC[n+]1cccc2c3ccccc3ccc21 | 1 | 0.1 | -0.931 | 0.1 | x | 1.1 | 0.0518*
CC(C)C1Cc2c(sc(NC(=S)NC(=O)c3ccccc3)c2C#N)CO1 (configuration not stated) | 0.9 | -1.1 | 1.12 | -0.3 | x | 1 | x
O=C(/C(=C/c1ccncc1)n1ccnc1)c1ccc(Cl)cc1Cl | x | x | -0.782 | x | -7.93* | x | 0.0304*
C=CCNC(=S)N/N=C/c1ccc(C)c([N+](=O)[O-])c1 | 1 | 12.1 | 1.25 | 0.6 | -1.79 | 1 | x
O=C(Nc1ccccc1C(=O)OCC(=O)c1c[nH]c2ccccc12)c1ccco1 | 0.8 | -3.4 | 0.234 | -0.4 | x | 1 | x
SMILES | PMI act | ABCG2 inh | KCC2 mod | ABCB1 block | ROMK mod | PMI act hi M6P | ROMK hit retest
CCc1cccc2c(/C=N/NC(=O)c3cccc(S(=O)(=O)Nc4ccccc4Cl)c3)c[nH]c12 | 1 | -3.3 | 0.273 | -0.5 | 0.695 | 0.9 | x
Cn1cc(CN(CCO)Cc2cccs2)c(-c2ccccc2F)n1 | 0.9 | 2.5 | -0.287 | 1.2 | 0.242 | 1 | x
Cc1ccc(NS(=O)(=O)c2cc3c4c(cccc4c2)C(=O)NC3=O)cc1 | 1.1 | 1.0 | 0.839 | -0.2 | 1.66* | 1.1 | u
COc1cccc(NC(=O)c2cccc(C)c2[N+](=O)[O-])c1 | 1 | 4.4 | 0.00384 | 0.5 | 4.29* | 1 | 0.0819
C#CCN1C(=O)S/C(=C/C=C/c2ccc(N(C)C)cc2)C1=O | 1 | 10.9 | 0.661 | 2.7 | 0.487 | 0.7 | x
CC1CCN(C(=O)c2ccc(S(=O)(=O)N(C)C)cc2)C(C)C1 (configuration not stated) | 1 | 0.0 | x | 0.0 | 2.99* | 1 | 0.0775
CCCCn1c(=N)n(CC(O)COc2cccc(C)c2)c2ccccc21 (configuration not stated) | 0.9 | 1.4 | x | 0.8 | -5.78* | 0.9 | 0.0511*
N#CC1C(C#N)N2CCCN2C1c1ccc(Br)cc1 (configuration not stated) | x | x | -1.64 | x | x | x | x
Cn1c(/C(C#N)=C/c2cccc(O)c2)nc2ccccc21 | 0.9 | 4.2 | -2.31 | 1.1 | -5.04* | 0.9 | 0.0486*
Cc1ccc(C)c(/C=N/NC(=S)NCCc2ccccc2)c1 | 0.9 | 3.4 | 0.213 | 0.6 | x | 0.9 | x
COc1ccc(N=C2O/C(=C/c3sc(=S)n(CC4CCCO4)c3O)N=C2C#N)cc1 (configuration not stated) | x | x | -1.97 | x | x | x | 0.0552*
CCN1CCN(C(=O)c2cn(CCOC)c(=O)c3c2c2ccccc2n3C)CC1 | 0.9 | 0.3 | -0.642 | 0.1 | 0.000558 | 0.9 | x
Fc1ccc(NC(=S)Nc2ccc3nccnc3c2)cc1 | 0.4 | 3.0 | -0.00985 | 0.2 | -1.08 | 0.4 | x
Cc1cc(C)c(N=Cc2c(O)n(-c3nccs3)c(=O)c3ccccc23)c(C)c1 | 0.8 | 11.3 | -0.0102 | 4.0 | x | 0.8 | x
CC(=O)c1cn(S(=O)(=O)c2ccccc2)c2ccccc12 | 1 | 2.3 | -0.592 | 0.7 | -1.69 | 1 | x
O=C1CCCC(O)=C1C(C#Cc1ccccc1)C1=C(O)CCCC1=O | 0.9 | -1.2 | -0.617 | -0.4 | -3.76* | 0.8 | 0.0626*
CC(=O)C1=C(O)C(=O)N(Cc2ccccc2)C1c1ccco1 (configuration not stated) | 1 | -0.2 | -2.34 | -0.7 | -0.0166 | 1.1 | x
O=C(Nc1nnc(-c2ccccc2)o1)C1CCCCC1 | 0.9 | 4.3 | x | 0.5 | x | 0.9 | x
